As usually defined, the logD is lipophilicity at a set pH, counting ionised and neutral species. Lower therefore signals lower lipophilicity. Broadly, the bioavailability is dose-corrected exposure relative to a reference, in per cent.

Data set [1] in a line: Metabolic stability in human liver microsomes assessed as compound remaining measured at […]. The class given is ADME. The settings on record: read-out: Stability. (In general: Microsomes from liver hold many membrane-bound enzymes, among them those of drug oxidation.)
A short description of data set [2]: Lipophilicity, log D of the compound. The class given is physicochemical. To be noted: octanol/water.
Data set [3] is described as follows: Metabolic stability in mouse liver microsomes assessed as compound remaining measured at 30 mins. To be noted: read-out: Stability. It is filed as ADME.
Data set [4] is described as follows: Total plasma concentration in NMRI mouse infected with Plasmodium berghei ANKA at 50 mg/kg, po qd administered on day 1 to 3 post infection measured at 1 hr post last dose. The class given is ADME, organism-based. Also on record: dose 50 mg/kg, route oral. The essentials: (§1)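 4-day Peters test in groups of 3 mice infected iv on day 0. Oral dosing was 50 mg/kg once daily at 4, 24, 48 and 72 h post-infection. The monohydrochloride salt was dissolved in 30:70 EtOH/Tween-80 and diluted 10-fold with water. Blood was sampled for total plasma compound levels.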

Data set [5] can be described thus: Total plasma concentration in NMRI mouse infected with Plasmodium berghei ANKA at 50 mg/kg, po qd administered on day 1 to 3 post infection measured at 4 hrs post last dose. It is filed as ADME, organism-based. Also on record: dose 50 mg/kg, route oral. The essentials:
as §1

Data set [6] can be described thus: Oral bioavailability in rat at 21 mg/kg. It is filed as ADME, organism-based. The settings on record: in vivo.
For data set [7], the system named is Rattus norvegicus. Put plainly: Half life in rat at […], iv. The class given is ADME, organism-based. Also on record: dose 4.5 mg/kg, route intravenous. The settings on record: in vivo.
For data set [8], the system named is Rattus norvegicus. Put plainly: Volume of distribution in rat at […], iv and 21 mg/kg, po. The class given is ADME, organism-based. The settings on record: in vivo.

Consider `N[C@H]1CC[C@H](Nc2ccc3ncc(-c4cnc(Nc5ccccn5)nc4)n3n2)CC1`, for which, in data set [1], the remaining came to 99%. Further, the log distribution coefficient (logD) in data set [2] came to 1.1. Moreover, the remaining at 0.5 h in data set [3] stood at 93%.

With `N[C@H]1CC[C@H](Nc2ccc3ncc(-c4cnc(Nc5ccccc5)nc4)n3n2)CC1`, the remaining in data set [1] worked out at 89%. The molecule further showed a logD in data set [2] of 1.6. In data set [3], the remaining at 0.5 h stood at 92%.

As to `N[C@H]1CC[C@H](Nc2ccc3ncc(-c4cnc(Nc5ncccc5F)nc4)n3n2)CC1`, the remaining in data set [1] amounted to 93%. The same molecule had a logD in data set [2] of 0.2. Moreover, the remaining at 0.5 h in data set [3] came out at 85%.

Consider `N[C@H]1CC[C@H](Nc2ccc3ncc(-c4cnc(Nc5ncc(C(F)(F)F)cc5F)nc4)n3n2)CC1`, for which, in data set [1], the remaining came to 69%. The same molecule returned a logD in data set [2] of 1.6. Besides, the remaining at 0.5 h in data set [3] was 93%.

`Cc1ccc(Nc2ncc(-c3cnc4ccc(N[C@H]5CC[C@H](N)CC5)nn34)cn2)nc1`: in data set [1], the remaining turned out to be 92%. Also, the logD in data set [2] came out at 1.1. In data set [3], the remaining at 0.5 h was determined as 100%.

For `N[C@H]1CC[C@H](Nc2ccc3ncc(-c4cnc(NCc5ccccn5)nc4)n3n2)CC1`, the remaining in data set [1] came to 95%. The same molecule displayed a logD in data set [2] of 0.4. In addition, in data set [3], the remaining at 0.5 h came to 95%.

Turning to `CN1CCC(Nc2ccc3ncc(-c4cnc(Nc5ncccc5F)nc4)n3n2)CC1`, the remaining in data set [1] turned out to be 98%. This molecule had a logD in data set [2] of 1.4. Also, in data set [3], the remaining at 0.5 h turned out to be 85%.

Turning to `CN1CCC(Nc2ccc3ncc(-c4ccc(Nc5ncccc5F)nc4)n3n2)CC1`, in data set [1], the remaining was found to be 77%. Besides, the logD in data set [2] was found to be 3.1. The remaining at 0.5 h in data set [3] was 57%.

Molecule `Cc1ccc2ncc(-c3cnc(Nc4ncccc4F)nc3)n2n1` had a logD in data set [2] of 2.5.

`Fc1cccnc1Nc1ncc(-c2cnc3ccc(N4CCNCC4)nn23)cn1` came in with a logD in data set [2] of 0.7.

`CN1CCN(c2ccc3ncc(-c4cnc(Nc5ncccc5F)nc4)n3n2)CC1` returned a logD in data set [2] of 2.2.

On to `Fc1cccnc1Nc1ncc(-c2cnc3ccc(NCCN4CCOCC4)nn23)cn1`, for which, in data set [2], the logD came to 2.9.

The molecule `CN1CCN(CCNc2ccc3ncc(-c4cnc(Nc5ncccc5F)nc4)n3n2)CC1` showed a pH-dependent lipophilicity (logD) in data set [2] of 1.6.

With `Fc1cccnc1Nc1ncc(-c2cnc3ccc(NCCN4CCCC4)nn23)cn1`, the logD in data set [2] came to 1.5.

On to `Fc1cccnc1Nc1ncc(-c2cnc3ccc(N[C@H]4CC[C@H](N5CCOCC5)CC4)nn23)cn1`, for which the logD in data set [2] is reported as 3.2.

For the molecule `Fc1cccnc1Nc1ncc(-c2cnc3ccc(N[C@H]4CC[C@H](N5CCCC5)CC4)nn23)cn1`, in data set [2], the logD was found to be 1.9.

`CN1CCC(Oc2ccc3ncc(-c4cnc(Nc5ncccc5F)nc4)n3n2)CC1`: in data set [2], the logD was 1.5.

Regarding `CN1CCC(Cc2ccc3ncc(-c4cnc(Nc5ncccc5F)nc4)n3n2)CC1`, in data set [2], the logD stood at 1.3.

Take `CN1CCC(Nc2ccc3ncc(-c4ccc(Nc5ncccc5F)cc4)n3n2)CC1`: the remaining in data set [1] came out at 80%. This molecule returned a concentration at 1 h in data set [4] of 1660 ng/mL. The molecule further showed a logD in data set [2] of 3.2. In data set [3], the remaining at 0.5 h is 47%. In data set [5], this molecule yielded a concentration at 4 h of 1460 ng/mL.

For `Fc1cccnc1Nc1ccc(-c2cnc3ccc(N[C@H]4CC[C@H](N5CCCC5)CC4)nn23)cn1`, in data set [1], the remaining worked out at 71%. The logD in data set [2] was determined as 2.8. For the same molecule, in data set [3], the remaining at 0.5 h stood at 88%.

Regarding `Fc1cccnc1Nc1ccc(-c2cnc3ccc(N[C@H]4CC[C@H](N5CCCC5)CC4)nn23)cc1`, in data set [1], the remaining amounted to 60%. In data set [2], this molecule came in with a logD of 3.3. Besides, in data set [3], the remaining at 0.5 h amounted to 82%.

Turning to `CN1CCC(Nc2ccc3ncc(-c4ccc(Nc5ncc(Cl)cc5F)cc4)n3n2)CC1`, the remaining in data set [1] stood at 86%. In addition, the logD in data set [2] was 3.7. Also, the remaining at 0.5 h in data set [3] came to 61%.

Take `Cc1ccc(F)c(Nc2ccc(-c3cnc4ccc(NC5CCN(C)CC5)nn34)cc2)n1`: the remaining in data set [1] was 77%. For the same molecule, in data set [2], the log distribution coefficient (logD) was 3.5. Moreover, the remaining at 0.5 h in data set [3] turned out to be 52%.

Take `CN1CCC(Nc2ccc3ncc(-c4ccc(Nc5ncc(F)cc5F)cc4)n3n2)CC1`: in data set [1], the remaining worked out at 78%. In data set [2], this molecule yielded a logD of 3.7. Also, the remaining at 0.5 h in data set [3] amounted to 58%.

Consider `CN1CCC(Nc2ccc3ncc(-c4ccc(Nc5ccc(C(F)(F)F)cn5)cc4)n3n2)CC1`, for which the remaining in data set [1] was determined as 81%. Further, the logD in data set [2] worked out at 3.7. For the same molecule, the remaining at 0.5 h in data set [3] is 85%.

As for `CN1CCC(Nc2ccc3ncc(-c4ccc(Nc5cccc(C(F)(F)F)n5)cc4)n3n2)CC1`, the remaining in data set [1] was 80%. This molecule yielded a logD in data set [2] of 3.4. For the same molecule, the remaining at 0.5 h in data set [3] was determined as 73%.

As for `N[C@H]1CC[C@H](Nc2ccc3ncc(-c4ccc(Nc5ncc(F)cc5F)cc4)n3n2)CC1`, the remaining in data set [1] amounted to 68%. In data set [2], this molecule showed a log distribution coefficient (logD) of 2. The remaining at 0.5 h in data set [3] was 87%.

Regarding `N[C@H]1CC[C@H](Nc2ccc3ncc(-c4ccc(Nc5ncc(Cl)cc5F)cc4)n3n2)CC1`, the remaining in data set [1] amounted to 77%. Also, the logD in data set [2] is listed as 3.1. Besides, the remaining at 0.5 h in data set [3] came out at 57%.

Take `Cc1ccc(F)c(Nc2ccc(-c3cnc4ccc(N[C@H]5CC[C@H](N)CC5)nn34)cc2)n1`: in data set [1], the remaining stood at 83%. This molecule gave a log distribution coefficient (logD) in data set [2] of 2.2. Moreover, in data set [3], the remaining at 0.5 h was 90%.

`CN1CCC(Nc2ccc3ncc(-c4ccc(Nc5ncccc5F)cc4)n3n2)CC1.Cl` returned a bioavailability in data set [6] of 70%. In data set [7], this molecule came in with a t1/2 of 4 h. The molecule also yielded a Vd in data set [8] of 8 L/kg.

`Fc1cccnc1Nc1ncc(-c2cnc3ccc(NC4CCNC4)nn23)cn1` (racemic) yielded a logD in data set [2] of 0.4.

`CN1CCC(Nc2ccc3ncc(-c4cnc(Nc5ncccc5F)nc4)n3n2)C1` (racemic): in data set [2], the logD is given as 1.5.

As for `CN1CCC(Oc2ccc3ncc(-c4cnc(Nc5ncccc5F)nc4)n3n2)C1` (racemic), the logD in data set [2] is 1.5.

These data come from ChEMBL document CHEMBL3259664, “Optimization of an imidazopyridazine series of inhibitors of Plasmodium falciparum calcium-dependent protein kinase 1 (PfCDPK1)” (J Med Chem, 2014).
